Casp6 inh: inhibitors of human caspase-6; inhibition, % at 12.5 µM; AID 686996; purified caspase-6, Z-VEID-R110 cleavage fluorescence; 350,000 tested, 0.53% active;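 active = mean inhibition across replicates at least about 35%, with every replicate also reaching that limit, limit read from the data; inconclusive = only one of the two criteria met; inactive = neither criterion met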;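 note: 0% = median of neutral control wells and 100% = no fluorescence left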
Wnt bcat act: activators of Wnt/beta-catenin signaling. Wnt/beta-catenin reporter cell assay, activator, plate reader. activation, % at 9.35 µM. 300,000 tested, 1.2% active. AID 743398; in the data active = activation above about 30%, passing the limit was not always enough; inconclusive = no clear call, values can overlap the other calls;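 note: 0% = neutral control wells and 100% = positive control wells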
esBAF inh: inhibitors of esBAF chromatin remodeling in mouse ES cells; reporter increase, % at 12.5 µM; Bmi1-luciferase knock-in reporter, 24 h; 100% = twice the neutral-well signal; AID 602393; 350,000 tested, 2% active; in the data active = activation above about 40%; inconclusive = no clear call, values can overlap the other calls;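 note: 0% = median of the plate's neutral control wells and 100% = double that signal; a rise in the Bmi1 reporter signal indicates esBAF inhibition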
NSD2 HMT inh: blocks human histone methyltransferase NSD2 | O96028 | NSD2 peptide methylation, AlphaScreen, 120 min | inhibition, % at 12.5 µM | 310,000 tested, 0.54% active; in the data active = inhibition above about 50%
Target sequence (O96028 whole entry, looked up): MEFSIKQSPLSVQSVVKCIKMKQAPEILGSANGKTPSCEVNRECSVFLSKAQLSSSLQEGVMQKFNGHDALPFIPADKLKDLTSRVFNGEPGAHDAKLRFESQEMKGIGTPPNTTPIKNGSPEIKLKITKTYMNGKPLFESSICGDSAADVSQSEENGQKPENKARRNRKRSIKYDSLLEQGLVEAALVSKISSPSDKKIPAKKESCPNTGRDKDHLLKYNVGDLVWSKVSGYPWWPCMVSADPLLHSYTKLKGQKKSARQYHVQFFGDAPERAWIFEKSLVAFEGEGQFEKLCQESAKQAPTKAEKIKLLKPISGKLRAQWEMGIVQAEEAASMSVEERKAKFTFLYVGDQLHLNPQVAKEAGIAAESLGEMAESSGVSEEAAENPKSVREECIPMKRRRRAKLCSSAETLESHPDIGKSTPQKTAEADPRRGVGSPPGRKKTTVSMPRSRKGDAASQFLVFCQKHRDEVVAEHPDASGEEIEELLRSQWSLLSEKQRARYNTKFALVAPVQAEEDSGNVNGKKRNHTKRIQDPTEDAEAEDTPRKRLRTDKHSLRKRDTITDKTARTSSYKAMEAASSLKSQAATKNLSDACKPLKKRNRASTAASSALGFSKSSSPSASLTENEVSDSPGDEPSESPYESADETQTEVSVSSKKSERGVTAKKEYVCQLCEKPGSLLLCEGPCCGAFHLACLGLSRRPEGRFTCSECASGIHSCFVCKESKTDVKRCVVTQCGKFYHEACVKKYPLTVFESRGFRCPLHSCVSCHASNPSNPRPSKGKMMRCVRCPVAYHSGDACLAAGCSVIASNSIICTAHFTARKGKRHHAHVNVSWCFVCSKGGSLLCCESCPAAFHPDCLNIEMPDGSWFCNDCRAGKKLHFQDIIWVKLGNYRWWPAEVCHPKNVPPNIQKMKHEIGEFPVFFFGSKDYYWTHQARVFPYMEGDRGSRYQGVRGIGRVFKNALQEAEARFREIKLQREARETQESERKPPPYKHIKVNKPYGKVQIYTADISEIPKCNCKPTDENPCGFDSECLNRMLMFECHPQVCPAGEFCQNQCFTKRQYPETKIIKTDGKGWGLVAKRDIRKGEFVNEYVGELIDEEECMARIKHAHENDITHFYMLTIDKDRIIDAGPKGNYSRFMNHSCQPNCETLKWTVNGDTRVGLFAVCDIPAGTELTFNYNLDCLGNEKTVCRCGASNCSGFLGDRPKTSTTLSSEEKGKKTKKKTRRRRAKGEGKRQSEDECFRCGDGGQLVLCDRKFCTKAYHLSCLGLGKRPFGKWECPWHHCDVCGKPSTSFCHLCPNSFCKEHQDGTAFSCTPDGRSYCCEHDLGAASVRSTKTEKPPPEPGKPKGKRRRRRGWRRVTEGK
MITF TRPM1 HTS: activators of MITF-driven TRPM1 promoter activity in SK-MEL-5 cells. activation, % at 12.5 µM. 300,000 tested, 0.75% active. SK-MEL-5 TRPM1-promoter luciferase, 24 h; % of positive control, neutral wells = 0. AID 588334;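 active = mean activation of at least 80% with every replicate also reaching 80%; inconclusive = mean reaches 80% but some replicate falls short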;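 note: 0% = neutral control wells and 100% = parthenolide positive control wells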
Xi reactivation: reactivates the inactive X chromosome in mouse fibroblasts | XiGFP mouse fibroblasts, % GFP-positive cells imaging, 3 d; cells co-treated with 5-aza-dC sensitizer; scaled so ellipticine positive control = 100% | activation, % at 7.58 µM | 360,000 tested, 0.055% active;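 active = mean normalized replicate activation at least 10% and every replicate at or above 10%; inconclusive = only one of the two criteria met; inactive = mean below 10% and not all replicates reach 10%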;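 note: 0% = median of on-plate neutral control wells and 100% = ellipticine 6 µM median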
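System: 68-5-11 XiGFP fibroblast line | Buffer or medium: DMEM containing 5-aza-dC | Compound: Single point | Times: Compounds 3 days, fix/stain 15 min at room temperature | Benchmarks: Positive control ellipticine, 6 µM final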
Starred values were filed as active, the others as inactive; ? = inconclusive; . = no result given. Rows were chosen to be rich in hits. Some 3% of all compounds tested hit in one or more screens of this group.

SMILES | Casp6 inh | Wnt bcat act | esBAF inh | NSD2 HMT inh | MITF TRPM1 HTS | Xi reactivation
CC(=O)NC1C(c2nc3ccccc3s2)=C(c2ccccc2)C(=O)N1c1ccc(C)cc1 (centres undefined) | . | 33* | 21 | 2 | . | .
CCC1(C)Cc2c(C#N)c(N)n(-c3ccccc3)c(=S)c2CO1 (centres undefined) | 36* | 1 | 2 | 10 | -19 | 0
O=C1Nc2ccccc2C1=Nc1cccc(Cl)c1 | 9 | 1 | 2 | 9 | . | 0
CCC(=O)N(C1=C(NC(C)C)C(=O)c2ccccc2C1=O)C(C)C | 44* | 2 | -7 | 70* | -25 | 0
COc1ccc(NC(=O)CSc2nc(SC)ns2)cc1 | . | ? | 56* | -3 | 108* | 0
O=C(CNC(=O)c1ccccc1)OCc1nnc(-c2ccc(Cl)cc2)o1 | 7 | -2 | 5 | -1 | 4 | 0
Oc1ccc(/C=N/N=C/c2ccc(O)cc2)cc1 | 6 | -2 | 27 | 3 | 27 | 0
COC(=O)c1cccc(NC(=O)Nc2ccc(Cl)c(Cl)c2)c1 | 2 | -2 | 71* | -3 | 3 | .
Oc1ccc(-c2csc(Nc3ncccn3)n2)c(O)c1 | 3 | 94* | 82* | -3 | 104* | 0
Cc1ccc(-c2nnc(SCc3ccccc3F)o2)cc1 | . | 29 | . | -1 | 99* | .
Cc1ccc(C(=O)Nc2ccc3c(c2)CCC3)cc1 | -4 | 0 | -56 | -1 | -19 | 0
CO[C@@H]1CN(C)C(=O)c2ccc(NC(=O)C3CC3)cc2OC[C@@H](C)N(C(=O)Cc2ccccn2)C[C@H]1C | 39* | . | 1 | . | . | -1
CCC(=O)Nc1ccc2c(c1)Cc1cc(NC(=O)CC)ccc1-2 | -3 | 2 | 16 | -3 | 2 | 0
Cc1ccc(NC(=O)Cc2nc(CSc3nnc(-c4ccc5c(c4)OCO5)o3)cs2)cc1 | . | 18 | 51* | -7 | . | .
Cc1nn(-c2ccccn2)c2c1-c1nc(N)ncc1CC2 | . | 30 | ? | -3 | 110* | .
O=C(COC(=O)c1cccc(O)c1)c1ccccc1 | 0 | 53* | 39 | 0 | 79 | 0
C[C@H]1CCCCO[C@H](CN(C)S(=O)(=O)c2ccccc2)[C@@H](C)CN([C@@H](C)CO)C(=O)c2cc(NC(=O)Nc3ccc(F)cc3)ccc2O1 | -1 | . | 3 | . | . | 0
CCOC(=O)Cc1nc2ccccc2[nH]1 | . | . | 10 | -1 | -13 | .
CC(=O)N1[C@@H]2CN(C(=O)NC(C)C)C[C@H]1C2c1ccccc1 (some centres undefined) | . | . | . | . | . | 0
CN(C)C(=O)[C@@H]1[C@@H](CO)[C@@H]2Cn3c(ccc(-c4ccncc4)c3=O)[C@H]1N2CC1CCCC1 | 0 | . | 0 | . | . | 1
O=C1NN(c2ccccc2)C(=O)/C1=C\c1coc2ccc(O)cc2c1=O | 39* | 16 | 1 | 10 | -10 | 0
Cc1ccccc1NC(=O)Cn1cnc2c(oc3nc4c(cc32)CCCC4)c1=O | 0 | 0 | 2 | 0 | 7 | 0
CN1CCN(C(=O)C[C@H]2CC[C@@H]3[C@@H](COc4ccc(NC(=O)C5CCC5)cc4C(=O)N3C)O2)CC1 | -4 | . | . | . | . | 0
Cc1nc(Cc2ccccc2)sc1CC#N | 0 | 51* | 2 | 0 | -2 | 0
COc1ccc(/C=C/C(=O)c2ccccc2)c(OC)c1 | 1 | 61* | . | 1 | 54 | 0
SMILES | Casp6 inh | Wnt bcat act | esBAF inh | NSD2 HMT inh | MITF TRPM1 HTS | Xi reactivation
CCC(=O)N1CCN(c2nc3ccc(Br)cc3s2)CC1 | 1 | 20 | 75* | 21 | 71 | 0
CO[C@@H]1CN(C)C(=O)c2ccc(NC(=O)c3cccc(Oc4ccccc4)c3)cc2OC[C@@H](C)NC[C@H]1C | 1 | . | 2 | . | . | 0
CCOC(=O)c1sc(NC(=O)c2ccc(OC)cc2)nc1C | 6 | 7 | 47* | -1 | 22 | 0
C[C@H](CO)N1C[C@H](C)[C@@H](CN(C)Cc2ccncc2)Oc2cc(-c3ccccc3F)ccc2S1(=O)=O | 0 | . | -1 | . | . | -1
CC(C)CC#Cc1ccc([C@H]2[C@@H](CO)N3C(=O)CN(S(C)(=O)=O)C[C@H]23)cc1 | . | . | . | . | . | 0
COc1ccc2c3c(n(C)c2c1)[C@@H](CO)N(CC1CCOCC1)CC31CN(C(C)=O)C1 | . | . | . | . | . | 0
O=C(O)c1ccc(N/N=C/C(Br)=C/c2ccccc2)cc1 | 4 | 27 | 74* | 0 | 60 | 0
CN(Cc1ccsc1)C(=O)CCc1nnc(CCCc2ccccc2)o1 | -1 | 33* | ? | -1 | 76 | .
O=C1Nc2ccccc2OCc2cn(nn2)CC[C@H]1Cc1ccc(-c2ccccc2)cc1 | . | . | . | . | . | 0
N#Cc1ccc(COc2cccc3cccnc23)cc1 | 7 | 3 | 11 | 6 | 14 | 0
N=C(N)SCc1ccccn1 | . | . | . | -2 | -13 | .
COc1ccc(C(=O)N=c2sc3c(C)ccc(OC)c3n2C)cc1OC | 2 | ? | 36 | -3 | 99* | 0
CC(=O)c1ccc2c(c1)Cc1cc(C(C)=O)ccc1-2 | . | 46* | . | -2 | 93* | 0
CCCNC(=O)N1CC2(CCN(C(=O)COC)CC2)c2c(n(C)c3cc(OC)ccc23)[C@H]1CO | . | . | . | . | . | 0
CC(=O)N(C)C[C@H]1Oc2cc(/C=C/c3ccccc3)ccc2S(=O)(=O)N([C@@H](C)CO)C[C@@H]1C | 1 | . | 0 | . | . | 1
Cn1nnc2cc(NC(=O)Nc3cccc(Cl)c3)ccc21 | 0 | 19 | ? | -3 | 93* | 0
NC(=O)c1ccccc1OCC(=O)Nc1ccc(Cl)c(Cl)c1 | 6 | 40* | . | . | 64 | 0
COc1ccc(-c2cc(-c3ccc(Cl)cc3)n[nH]2)c(O)c1 | -3 | 41* | . | 0 | 122* | 0
N#CCC(=O)N/N=C\c1ccc(OC/C=C/c2ccccc2)cc1 | -1 | 27 | 11 | -2 | 122* | 0
C[C@H]1CCCCO[C@H](CN(C)CC2CCCCC2)[C@@H](C)CN([C@@H](C)CO)C(=O)c2cc(NS(=O)(=O)c3cccs3)ccc2O1 | 1 | . | 4 | . | . | 0
Cc1cc(C(=O)Cn2nnc3ccccc3c2=O)c(C)n1Cc1cccs1 | . | 35* | -38 | -1 | . | .
CC(=O)N1[C@@H]2CN(CC(F)(F)F)C[C@H]1C2c1ccccc1 (some centres undefined) | . | . | . | . | . | 0
CCc1cccc(NC(=O)C2CCN(c3ncnc4sc(C)c(C)c34)CC2)c1 | 2 | -1 | 6 | -1 | . | -1
NS(=O)(=O)c1cccc(NC(=O)c2ccc3nc[nH]c3c2)c1 | 54* | -1 | -3 | . | . | 0
Cc1cccc(N/C=C/C(=O)c2ccc(Cl)cc2)c1 | -2 | 49* | 41 | -3 | 72 | 0
COCC(=O)Nc1ccc2c(c1)OC[C@H](C)N(CC1CCCCC1)C[C@@H](C)[C@@H](OC)CN(C)C2=O | 5 | . | 6 | . | . | 0
CCCc1cc(C(=O)Nc2cccc(C(C)=O)c2)no1 | 1 | 40* | 51* | . | 52 | 0
CC(=O)N(C)C1=C(O)c2ccccc2C(=O)C1=O | . | . | -4 | 9 | 5 | .
CS(=O)(=O)N1N=C(c2ccco2)CC1c1ccco1 (centres undefined) | 62* | 0 | 0 | 5 | . | 0
OC[C@@H]1[C@H]2c3ccccc3OC1(CO)N=C1SCc3ccccc3CN12 | -2 | . | . | . | . | .
